The values that follow come from ChEMBL document CHEMBL1156228 (2010).

A short description of test [1]: Antioxidant activity in HSMC assessed as protection from H2O2-induced toxicity at 50 uM pretreated for 2 hrs before H2O2 challenge measured after 1 hr by MTT assay. Type of test: functional, Homo sapiens. In outline:
(§1)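 Cells grown to 80% confluence at 37°C in 5% CO2, trypsinized and seeded at about 7,000 cells/well. After 24–48 h they were exposed to derivative for 2 h, then to H2O2 at 1 mM for 1 h. Viability was read by MTT-to-formazan conversion, with at least 6 repeats.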
A general note: Formazan colour is commonly taken as a measure of viable cells.

In the next test the test system is CHO. Kind of test: Antioxidant activity in CHO cells assessed as protection from H2O2-induced toxicity at 50 uM pretreated for 2 hrs before H2O2 challenge measured after 1 hr by MTT assay. Type of test: functional, Cricetulus griseus. A digest of the protocol: as §1
Test [2] in a line: Antioxidant activity assessed as superoxide radical-scavenging activity at 1 mM by EPR spectroscopy. Type of test: functional. A digest of the protocol:
(§2)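 Superoxide generated by xanthine (0.2 mM) plus xanthine oxidase (0.02 U/ml) in PBS pH 7.4 containing DEPMPO spin trap (1 mM) and DTPA (0.1 mM), with or without derivative. The DEPMPO-OOH adduct was measured by EPR and double-integrated. Signal is expressed as percent of the level without derivative.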

A short description of test [3]: Antioxidant activity assessed as superoxide radical-scavenging activity at 100 uM by EPR spectroscopy. Type of test: functional. In outline:
as §2

Test [4] is described as follows: Antioxidant activity assessed as peroxyl radical-scavenging activity at 1 mM by EPR spectroscopy. Type of test: functional. In outline:
(§3)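 Alkylperoxyl radicals generated by thermolysis of 2,2-azobis-2-amidinopropane dihydrochloride (25 mM) in aerobic PBS at 37°C. EPR run in PBS pH 7.4 with DEPMPO (1 mM) and DTPA (0.1 mM), with or without derivative. The DEPMPO-OOR adduct was quantified by double integration and expressed as percent of the untreated level.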

A short description of test [5]: Antioxidant activity assessed as peroxyl radical-scavenging activity at 100 uM by EPR spectroscopy. Type of test: functional. In outline:
as §3

Values joined by “and” are separate entries in the source; they are usually repeats but may differ in a detail not shown here. Equal entries are not always repeated.

As for `COc1ccc(CCN(C)CCCC(CNC(=O)C2CC(C)(C)N(O)C(C)(C)C2)(c2ccc(OC)c(OC)c2)C(C)C)cc1OC` (centres undefined), the Activity turned out to be 40.2% in test [1]; 50.3% in the test with CHO; 100% in test [2]; 76.5% in test [3]; 90.1% in test [4].
Consider `COc1ccc(CCN(C)CCCC(CNC(=O)CC2(C)CCC(C)(C)N2O)(c2ccc(OC)c(OC)c2)C(C)C)cc1OC` (centres undefined), for which the Activity in test [1] was 44%; with CHO, 54%; in test [2], 100%; in test [3], 70.7% and 78.1%; in test [5] it was 89.2%; in test [4], 100%.
With `COc1ccc(CCN(C)CCCC(CNCC2=CC(C)(C)N(O)C2(C)C)(c2ccc(OC)c(OC)c2)C(C)C)cc1OC` (centres undefined), the Activity came out at 43.3% in test [1]; 63.6% in the test with CHO; 100% in test [2]; 88.5% in test [3]; 92.9% in test [5]; 100% in test [4].
For the molecule `COc1ccc(CCN(C)CCCC(CNC(=O)C2=CC(C)(C)N(O)C2(C)C)(c2ccc(OC)c(OC)c2)C(C)C)cc1OC` (centres undefined), the Activity in test [1] came to 59.1%; with CHO it was 48.9%; in test [2], 55.2%; in test [4] it was 14.9%.
As to `COc1ccc(CCN(C)CCCC(CNC(=O)C2=C(C)C(C)(C)N(O)C2(C)C)(c2ccc(OC)c(OC)c2)C(C)C)cc1OC` (centres undefined), the Activity in test [1] is 39.7%; in the test on CHO, 60%; in test [2], 100%; in test [3] it was 78.2%; in test [5], 100%; in test [4] it was 100%.
Turning to `COc1ccc(CCN(C)CCC[C@@](CNC(=O)C2=CC(C)(C)N(O)C(C)(C)C2)(c2ccc(OC)c(OC)c2)C(C)C)cc1OC`, the Activity in test [1] amounted to 33.1%; in the test with CHO, 46.1%; in test [2], 100%; in test [3], 66.5%; in test [5], 91.4%; in test [4] it was 100%.
Consider `COc1ccc(CCN(C)CCCC(CNCC2=CC(C)(C)NC2(C)C)(c2ccc(OC)c(OC)c2)C(C)C)cc1OC` (centres undefined), for which the Activity in test [1] was 39.1%; in the test with CHO, 71.2%; in test [2], 100%; in test [3], 73.8%; in test [5], 89.8%; in test [4] it was 100%.
Take `COc1ccc(CCN(C)CCCC(CNC(=O)C2=CC(C)(C)N(C)C2(C)C)(c2ccc(OC)c(OC)c2)C(C)C)cc1OC` (centres undefined): the Activity in test [1] was 48.7%; in the test with CHO, 55.5%; in test [2], 60.7%; in test [4], 89.8%.
Consider `COc1ccc(CCN(C)CCCC(CNC(=O)C2=C(c3ccccc3)C(C)(C)N(O)C2(C)C)(c2ccc(OC)c(OC)c2)C(C)C)cc1OC` (centres undefined), for which the Activity is 47.5% in test [1]; 68.3% in the test on CHO; 100% in test [2]; 79.3% in test [3]; 86.1% in test [5]; 100% in test [4].
In the case of `COc1ccc(CCN(C)CCCC(CNC(=O)C2=CC(C)(C)NC2(C)C)(c2ccc(OC)c(OC)c2)C(C)C)cc1OC` (centres undefined), the Activity in test [1] was found to be 53.7%; with CHO, 53.5%; in test [2], 34.9%; in test [4] it was 84.1%.
Regarding `COc1ccc(CCN(C)CCCC(CNC(=O)C2CC(C)(C)N(O)C2(C)C)(c2ccc(OC)c(OC)c2)C(C)C)cc1OC` (centres undefined), the Activity turned out to be 40.2% in test [1]; 62.1% in the test with CHO; 100% in test [2]; 84.2% in test [3]; 98% in test [5]; 100% in test [4].
